UBC13 polyUb: inhibitors of human UBC13 polyubiquitin chain formation. TR-FRET. inhibition, % at 20 µM. hit rate 0.47% among 330,000; in the data active = inhibition above about 45%, passing the limit was not always enough; inconclusive = no clear call, values can overlap the other calls
Target sequence (P61088 whole entry, looked up): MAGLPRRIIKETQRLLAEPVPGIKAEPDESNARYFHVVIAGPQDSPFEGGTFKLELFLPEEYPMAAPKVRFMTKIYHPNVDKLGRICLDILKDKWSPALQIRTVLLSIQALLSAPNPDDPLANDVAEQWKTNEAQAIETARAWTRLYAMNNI
MEKK2 mut-MEK5: signal of MEK5 binding to mutant human MEKK2 PB1 domain. bead flow cytometry, Alexa488-MEK5 binding to MEKK2 mutant. percent response, % at 10 µM. hit rate 0.35% among 290,000; in the data active = percent response above about 24%, passing the limit was not always enough
MEKK2wt PB1 HTS: raises or lowers MEK5 binding to wildtype human MEKK2 PB1 domain; binding response (% of control), % at 10 µM; AID 1531; hit rate 1.1% among 290,000; bead flow cytometry, Alexa488-MEK5 binding to MEKK2 WT; actives lie on both sides; Q9Y2U5; in the data active = binding response below about 67% or above about 130%; inconclusive = no clear call, values can overlap the other calls; inactive = in between
MEKK3 PB1 HTS: modulators (inhibitors or enhancers) of MEK5 binding to human MEKK3 PB1 domain; hit rate 1.4% among 290,000; binding response (% of control), % at 10 µM; bead-based flow cytometry, Alexa488-MEK5 binding to MEKK3; actives lie on both sides; 0 = blocked by unlabeled MEK5, 100 = vehicle; AID 1529;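 active = binding response more than 3 SD above or below the average of its plate-row segment, actives on both sides; inconclusive = wells at one plate position flagged as instrument error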;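 also: Alexa488 bead fluorescence after subtracting the streptavidin-only scavenger bead signal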
Apaf1 inhib: human Apaf-1 inhibition | hit rate 0.71% among 330,000 | inhibition, % at 20 µM | reconstituted apoptosome caspase-3 activity, DEVD-Rh110 fluorescence | AID 489030 | O14727; active = inhibition of at least 40% at 20 µM;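 also: plate controls were DMSO wells for no effect and DEVD-CHO caspase inhibitor wells for full effect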
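Material: reconstituted apoptosome with Apaf-1, cytochrome c, caspase-9, procaspase-3, dATP / Buffer or medium: pH 7.5 Hepes buffer with CHAPS, BSA, DTT / Also added: cytochrome c with DEVD-Rh110 / Schedule: compound with Apaf-1, dATP, procaspase-3 30 min, then 50 min reaction, room temperature / Technique: rhodamine 110 fluorescence at Ex 480/Em 540 nm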
PREPL inhibitor: inhibitors of human prolyl oligopeptidase-like enzyme PREPL; inhibition, % at 5.96 µM; hit rate 0.68% among 320,000; Q4J6C6; AID 2751; recombinant PREPL, fluorescence polarization activity-based probe; in the data active = inhibition above about 43%;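 also: 0% = enzyme with DMSO and 100% = wells lacking enzyme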
Casp3 counter: caspase-3 inhibition (UBC13 counter-screen). inhibition, % at 20 µM. Recombinant caspase-3, Caspase-Glo 3/7 luminescence, 60 min. shares compounds with UBC13 polyUb. hit rate 4% among 1,400. AID 488856;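 active = mean inhibition across replicates above about 26%, limit read from the data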;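 also: plate controls were DMSO with caspase-3 for no effect and DMSO wells lacking enzyme for full effect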
Target sequence (P42574 whole entry, looked up): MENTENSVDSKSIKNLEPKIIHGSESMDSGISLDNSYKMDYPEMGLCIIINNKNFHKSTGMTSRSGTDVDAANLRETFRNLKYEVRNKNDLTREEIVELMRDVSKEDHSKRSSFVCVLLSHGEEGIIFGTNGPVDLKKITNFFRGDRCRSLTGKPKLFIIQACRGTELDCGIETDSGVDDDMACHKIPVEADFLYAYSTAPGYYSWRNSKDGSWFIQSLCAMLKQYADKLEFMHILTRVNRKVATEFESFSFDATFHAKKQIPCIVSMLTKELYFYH
UBC13 confirm: confirmation of human UBC13 polyubiquitin inhibitors; hit rate 68% among 1,400; inhibition, % at 10 µM; UBC13 polyubiquitination, TR-FRET, biochemical; shares compounds with UBC13 polyUb; in the data active = inhibition above about 45%; inconclusive = no clear call, values can overlap the other calls
The depositor's hits bear a star. In the library only some 3.1% were active in any assay of this set; here they are far more common.

`CCOc1ccc(N(CC(=O)Nc2cccc(OC)c2)S(=O)(=O)c2c(C)noc2C)cc1` gave UBC13 polyUb 6.0, MEKK2 mut-MEK5 3.0, MEKK2wt PB1 HTS 113.0, MEKK3 PB1 HTS 109.0, Apaf1 inhib 13.6 and PREPL inhibitor -14.6.
`CCCn1c(N)c(N(CCOC)C(=O)c2ccc(F)cc2F)c(=O)[nH]c1=O` gave UBC13 polyUb -0.5, MEKK2 mut-MEK5 0.0, MEKK2wt PB1 HTS 93.0, MEKK3 PB1 HTS 97.0, Apaf1 inhib 13.6 and PREPL inhibitor 9.4.
Screening CC(=O)c1cn(S(=O)(=O)c2ccccc2)c2ccccc12 returned UBC13 polyUb 90.7*, MEKK2 mut-MEK5 3.0, MEKK2wt PB1 HTS 102.0, MEKK3 PB1 HTS 105.0, Apaf1 inhib 0.8, PREPL inhibitor -8.0, Casp3 counter -2.3 and UBC13 confirm 88.4*.
`Cc1ccc(NN2C(=O)C=C(c3ccccc3)C2=O)cc1` gave UBC13 polyUb 6.7, MEKK2 mut-MEK5 -3.0, MEKK2wt PB1 HTS 95.0, MEKK3 PB1 HTS 100.0 and Apaf1 inhib 9.4.
For CC(C)(C)NC(=O)CCN(/N=C/c1ccccc1)C1=NS(=O)(=O)c2ccccc21 the results were UBC13 polyUb -5.1, MEKK2 mut-MEK5 6.0, MEKK2wt PB1 HTS 102.0, MEKK3 PB1 HTS 103.0, Apaf1 inhib 14.4 and PREPL inhibitor -1.9.
Screening COCCOC(=O)c1c(C)n(C)c2ccc(OC(=O)c3ccco3)cc12 returned UBC13 polyUb 3.8, MEKK2 mut-MEK5 -1.0, MEKK2wt PB1 HTS 98.0, MEKK3 PB1 HTS 99.0, Apaf1 inhib -5.3 and PREPL inhibitor 25.6.
Screening O=C1C2C3C=CC(C4CC34)C2C(=O)N1CCCCN1CCN(c2ccc(F)cc2)CC1 (centres undefined) returned UBC13 polyUb 54.4*, Apaf1 inhib 10.1, PREPL inhibitor 18.1, Casp3 counter -1.3 and UBC13 confirm 3.7.
For CCNC(C(=O)c1c[nH]c2c(CC)cccc12)c1ccccc1 (centres undefined) the results were UBC13 polyUb 50.0*, MEKK2 mut-MEK5 0.0, MEKK2wt PB1 HTS 112.0, MEKK3 PB1 HTS 104.0, Apaf1 inhib 0.0, PREPL inhibitor -23.8, Casp3 counter -0.8 and UBC13 confirm 64.3*.
For O=C(COC(=O)c1cc(Br)ccc1O)Nc1cccnc1Cl the results were UBC13 polyUb 47.4*, Apaf1 inhib 8.6, PREPL inhibitor -8.7, Casp3 counter 0.5 and UBC13 confirm inconclusive.
For COc1cc(CN2CCN(C(c3ccccc3)c3ccccc3)CC2)cc(OC)c1OC the results were UBC13 polyUb 8.6, MEKK2 mut-MEK5 9.0, MEKK2wt PB1 HTS 119.0, MEKK3 PB1 HTS 104.0, Apaf1 inhib 10.5 and PREPL inhibitor 20.1.
COc1ccc(C)c2sc(N(CCCN(C)C)C(=O)c3ccc(S(=O)(=O)N(C)C)cc3)nc12 was read as UBC13 polyUb 48.6*, MEKK2 mut-MEK5 3.0, MEKK2wt PB1 HTS 111.0, MEKK3 PB1 HTS 94.0, Apaf1 inhib -6.9, PREPL inhibitor 7.8, Casp3 counter -5.1 and UBC13 confirm 54.4*.
COc1ccnc2c1c(=O)n(Cc1ccc(Cl)cc1)c(=O)n2C was read as UBC13 polyUb 71.2*, MEKK2 mut-MEK5 4.0, MEKK2wt PB1 HTS 102.0, MEKK3 PB1 HTS 102.0, Apaf1 inhib 10.6, PREPL inhibitor -23.8, Casp3 counter 0.3 and UBC13 confirm inconclusive.
For CC(C)CC(C(=O)NC(C)(C)C)N(Cc1ccccc1Cl)C(=O)c1snc(C(N)=O)c1N (centres undefined) the results were UBC13 polyUb 71.0*, MEKK2 mut-MEK5 6.0, MEKK2wt PB1 HTS 100.0, MEKK3 PB1 HTS 105.0, Apaf1 inhib 18.3, Casp3 counter 4.1 and UBC13 confirm 93.1*.
`O=C(NC(=S)Nc1cccc(Cl)c1Cl)C1CC1` gave UBC13 polyUb 3.6, MEKK2 mut-MEK5 -2.0, MEKK2wt PB1 HTS 98.0, MEKK3 PB1 HTS 103.0, Apaf1 inhib 4.5 and PREPL inhibitor -5.1.
For CC1=NN(CCC#N)C(=O)/C1=C/c1ccc(N(C)C)cc1 the results were UBC13 polyUb inactive, MEKK2 mut-MEK5 -1.0, MEKK2wt PB1 HTS 109.0, MEKK3 PB1 HTS 118.0, Apaf1 inhib -1.7 and PREPL inhibitor 1.8.
Screening CC(Sc1nc(N)cc(N)n1)C(=O)NCCC1=CCCCC1 (centres undefined) returned UBC13 polyUb -6.2, Apaf1 inhib 8.9 and PREPL inhibitor -1.0.
`NC(=S)N=Nc1c(O)n(C2OC(=O)c3ccccc32)c2ccccc12` (centres undefined) gave UBC13 polyUb 88.5*, Apaf1 inhib 5.9, PREPL inhibitor 8.4, Casp3 counter -0.1 and UBC13 confirm 104.2*.
CCCCN(C)CCNC(=O)c1cc2c(-c3cccc(OC)c3)nn(C)c2s1 was read as UBC13 polyUb 45.6*, MEKK2 mut-MEK5 9.0, MEKK2wt PB1 HTS 115.0, MEKK3 PB1 HTS 90.0, Apaf1 inhib 10.6, PREPL inhibitor -34.4, Casp3 counter 1.4 and UBC13 confirm 45.0.
COC(=O)[C@@]12CCCCN1[C@H](c1ccc(-c3cc(C(C)=O)cs3)c(OC)c1)[C@H]1C(=O)N(C)C(=O)[C@H]12 was read as UBC13 polyUb 52.5*, Apaf1 inhib 10.0, PREPL inhibitor 3.5, Casp3 counter -5.6 and UBC13 confirm 36.3.
CCOC(=O)C1=C(COC(=O)c2ncc(Cl)c(Cl)c2Cl)NC(=O)NC1C (centres undefined) was read as UBC13 polyUb 75.7*, Apaf1 inhib 12.9, PREPL inhibitor -28.1, Casp3 counter -1.9 and UBC13 confirm 87.4*.
Screening COc1ccc(/C=C/C(=O)Nc2c(C)nn(C)c2C)cc1COc1ccc(Cl)cc1Br returned UBC13 polyUb 60.1*, MEKK2 mut-MEK5 -14.0, MEKK2wt PB1 HTS 83.0, MEKK3 PB1 HTS 77.0, Apaf1 inhib -0.8, PREPL inhibitor -7.6, Casp3 counter -1.9 and UBC13 confirm 63.2*.
CCN1CCN(Cc2ccc(NC(=O)c3cc(NC(=O)c4ccc5n[nH]nc5c4)cc(OC)c3)cc2C(F)(F)F)CC1 was read as UBC13 polyUb 12.6, MEKK2 mut-MEK5 13.0, MEKK2wt PB1 HTS 118.0, MEKK3 PB1 HTS 113.0, Apaf1 inhib 6.7 and PREPL inhibitor -26.2.
For CCCCCc1cc(=O)oc2c(C(CCN3CCN(c4ccccc4)CC3)c3ccc(N(C)C)cc3)c(OC)cc(OC)c12 (centres undefined) the results were UBC13 polyUb 13.8, MEKK2 mut-MEK5 14.0, MEKK2wt PB1 HTS 123.0, MEKK3 PB1 HTS 107.0, Apaf1 inhib 18.7 and PREPL inhibitor 4.2.
